From ChEMBL document CHEMBL1143677, “Discovery of 4-aryl-4H-chromenes as a new series of apoptosis inducers using a cell- and caspase-based high-throughput screening assay. 3. Structure-activity relationships of fused rings at the 7,8-positions” (J Med Chem, 2007)

Tests used:
[1] = tested on: T47D; test: Apoptosis inducing activity in human T47D cells by caspase activation assay; type: functional, cell-based
Outline: (§1)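 Cell-based caspase activation (apoptosis induction) HTS assay run in T47D breast and H1299 non-small-cell lung cancer cells; EC50 reported as mean ± SEM of three or more experiments.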

[2] = Growth inhibition of human H1299 cells after 48 hrs; type: functional; details: NCI-H1299, 48 h
Outline: (§2)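 Cells were exposed continuously to compound for 48 h at 37 °C in 96-well format. CellTiter-Glo reagent was added with agitation, then 10-15 min at room temperature before luminescence read-out.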

[3] = tested on: NCI-H1299; test: Apoptosis inducing activity in human H1299 cells by caspase activation assay; type: functional, cell-based; outline: as §1
[4] = tested on: T47D; test: Growth inhibition of human T47D cells after 48 hrs; type: functional; outline: as §2
[5] = biological target: Tubulin; test: Inhibition of tubulin polymerization; type: protein-complex assay, Homo sapiens

Compound	EC50 [1] [nM]	GI50 [2] [nM]	EC50 [3] [nM]	GI50 [4] [nM]	IC50 [5] [nM]
Cc1cncc(C2C(C#N)=C(N)Oc3c2ccc2[nH]ccc32)c1 (stereo not given)	13	100	65	73	
COc1cc(C2C(C#N)=C(N)Oc3c2ccc2c3CCCC2)cc(Br)c1OC (stereo not given)	190		520		
COc1cncc(C2C(C#N)=C(N)Oc3c2ccc2[nH]ccc32)c1 (stereo not given)	16		30		
COc1cc(C2C(C#N)=C(N)Oc3c2ccc(N)c3N)cc(Br)c1OC (stereo not given)		31		150	
COc1cc(C2C(C#N)=C(N)Oc3c2ccc2ccccc32)cc(Br)c1OC (stereo not given)	73		93		
COc1cc(OC)cc(C2C(C#N)=C(N)Oc3c2ccc2cc[nH]c32)c1 (stereo not given)	31		59		
COc1cccc(C2C(C#N)=C(N)Oc3c2ccc2cc[nH]c32)c1 (stereo not given)	88		140		
COc1cc(C2C(C#N)=C(N)Oc3c2ccc2nc(C)c(C)nc32)cc(Br)c1OC (stereo not given)	2120		2720		
COc1cc(C2C(C#N)=C(N)Oc3c2ccc2nccnc32)cc(Br)c1OC (stereo not given)	460	550	860	450	
N#CC1=C(N)Oc2c(ccc3[nH]ccc23)C1c1ccccc1 (stereo not given)			430		
COc1cc(C2C(C#N)=C(N)Oc3c2ccc2[nH]c(C)cc32)cc(Br)c1OC (stereo not given)		140	57	89	
COc1cc(C2C(C#N)=C(N)Oc3c2ccc2[nH]ccc32)cc(Br)c1O (stereo not given)	13	71	25	57	
COc1cc(OC)cc(C2C(C#N)=C(N)Oc3c2ccc2[nH]ccc32)c1 (stereo not given)	30		120		
N#CC1=C(N)Oc2c(ccc3[nH]ccc23)C1c1cccc(C#N)c1 (stereo not given)	43		43		
COc1cc(C2C(C#N)=C(N)Oc3c2ccc2[nH]ccc32)cc(OC)c1OC (stereo not given)	30		77		
Cc1cncc(C2C(C#N)=C(N)Oc3c2ccc2cnccc32)c1 (stereo not given)	230		290		
COc1cc(C2C(C#N)=C(N)Oc3c2ccc2cnccc32)cc(I)c1OC (stereo not given)	64		130		

Compound	EC50 [1] [nM]	GI50 [2] [nM]	EC50 [3] [nM]	GI50 [4] [nM]	IC50 [5] [nM]
N#CC1=C(N)Oc2c(ccc3cnccc23)C1c1cncc(Br)c1 (stereo not given)	120		150		
COc1cc(C2C(C#N)=C(N)Oc3c2ccc2cc[nH]c32)cc(Br)c1O (stereo not given)	35	70	80	70	
COc1cc(C2C(C#N)=C(N)Oc3c2ccc2[nH]ccc32)cc(Br)c1OC (stereo not given)		19	13	8	400
N#CC1=C(N)Oc2c(ccc3[nH]ccc23)C1c1cccc([N+](=O)[O-])c1 (stereo not given)	68		96		
COc1cc(C2C(C#N)=C(N)Oc3c2ccc2cnccc32)cc(Br)c1OC (stereo not given)	61	71	150	57	
COc1cc(C2C(C#N)=C(N)Oc3c2ccc2ccccc32)cc(I)c1OC (stereo not given)	64		128		
N#CC1=C(N)Oc2c(ccc3[nH]ccc23)C1c1cccnc1 (stereo not given)	110		190		
COc1cc(C2C(C#N)=C(N)Oc3c2ccc2cnccc32)cc(OC)c1OC (stereo not given)	120		440		
COc1cccc(C2C(C#N)=C(N)Oc3c2ccc2[nH]ccc32)c1 (stereo not given)	52		66		
N#CC1=C(N)Oc2c(ccc3cc[nH]c23)C1c1cccc(C#N)c1 (stereo not given)	120		130		
COc1cc(C2C(C#N)=C(N)Oc3c2ccc2ccccc32)cc(OC)c1OC (stereo not given)	27		67		
COc1cc(C2C(C#N)=C(N)Oc3c2ccc2cc[nH]c32)cc(Br)c1OC (stereo not given)		6	53	9	900
COc1cc(C2C(C#N)=C(N)Oc3c2ccc2ncccc32)cc(Br)c1OC (stereo not given)	65		140		
COc1cc(C2C(C#N)=C(N)Oc3c2ccc2cc[nH]c32)cc(OC)c1OC (stereo not given)	72		180		
COc1cc(C2C(C#N)=C(N)Oc3c2ccc2ncccc32)cc(OC)c1OC (stereo not given)	160		22		
COc1cc(C2C(C#N)=C(N)Oc3c2ccc2cccnc32)cc(Br)c1OC (stereo not given)	29		94		
